The series concerns MS2 coat protein. The series is described as follows: apparent Kd, MS2 coat protein; higher = weaker binding; RNA-MaP array; FMN 200 µM where present. Summed up:
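SNAP-549-labelled MS2 coat protein, doubled from 0.7 or 1.5 nM to 3 µM, was titrated over designs transcribed by stalled E. coli RNA polymerase on Illumina sequencing-chip clusters. Titrations were run without and then with constant ligand in 100 mM Tris-HCl pH 7.5, 80 mM KCl, 4 mM MgCl2, BSA, DTT, yeast tRNA and Tween-20. The apparent Kd is the median of filtered per-cluster fits to green signal normalised to red-channel RNA signal and control-cluster median Fmax.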

The mark [1] stands for this setting: designed as: OFF switch for flavin mononucleotide, no ligand.
Setting [2] is: ligand present: flavin mononucleotide, designed as: OFF switch for flavin mononucleotide.
Setting [3] is: designed as: ON switch for flavin mononucleotide, no ligand.
[4] abbreviates: ligand present: flavin mononucleotide, designed as: ON switch for flavin mononucleotide.

Usually apparent Kd stands for the concentration giving half-maximal binding under the conditions of the assay. On to “UCGUGGUCAGGAUAUACAUGAGGAUCACCCAUGUAAAAGAGCAUUAAGGAGAGACUACGUAGAAGGGACAAAUU”, for which the “apparent Kd” value is 51.6 nM under setting [1] and 47.2 nM under setting [2].

“CUCGUGUCAGGAUAUCGAUGGCGCCUCCGGGCGCCCGAACGCGAGAAGGGACAUGAGGAUCACCCAUGUAAAAC”: the “apparent Kd” value came to 71.8 nM under setting [1] and 159 nM under setting [2].

For the sequence “AGAUAACAUGAGGAUCACCCAUGUGAGGAUAUUUACUCAAGAGCUUCGGCUCUCAGGUGAAGAAGGCACAAUGA”, the “apparent Kd” value is, setting by setting: under setting [1], 55.9 nM; under setting [2], 83.4 nM.

As to “UACACGGUAGGAUAUACGUAGAUGCAGGUUCGUGUGGUGCUACAUGAGGAUCACCCAUGUAGAAGGACCAACGU”, the “apparent Kd” value under setting [1] is 15.7 nM and the “apparent Kd” value under setting [2] was determined as 15.2 nM.

Take “AAAUAAAGCAGUGUAUUAAGAUAACAUGAGGAUCACCCAUGUAGAAGGCUCGAGCAAAAUGCUCGAGAGGAUAUACAACACUGC”: the “apparent Kd” value worked out at 5.04 nM under setting [1] and 9.55 nM under setting [2].

As for “AACGUGUGAGGAUAUGCCGUGCCCUUCCGGAAGGAGCGGGUGCAGAAGGCACAUGAGGAUCACCCAUGUCGGCA”, the “apparent Kd” value is, setting by setting: under setting [1], 33.9 nM; under setting [2], 49.8 nM.

For “GUGAAACAUGAGGAUCACCCAUGUGAGGAUAUGAUACUAUGUACUUCGGUACAUAGUAUCAGAAGGCACAGUGA”, the “apparent Kd” value is 96.1 nM under setting [1] and 282 nM under setting [2].

With “CCGGCUGCUGUGAGGAUAUGCCUGUGGGUGCGCGGGCAGAAGGCACAUGAGGAUCACCCAUGUCCUGCGGUCCC”, the “apparent Kd” value by setting is: under setting [1], 25.7 nM; under setting [2], 50.6 nM.

In the case of “UGAUCGAGAGAUCUUAGAUUCUGGUAGGAUAUACAUUUAAAACGCUUUACAUGAGGAUCACCCAUGUAGAAGGACUAGAGUCUA”, the “apparent Kd” value under setting [1] turned out to be 6.68 nM and the “apparent Kd” value under setting [2] came to 7.5 nM.

With “AUCAGCUCGUCAGGAUAUACGUCACUGCGUCAGCAGUGUGGUAAGAUCACAUGAGGAUCACCCAUGUAGAAGGGACGAGCUGAA”, the “apparent Kd” value was found to be 14.3 nM under setting [1] and 267 nM under setting [2].

For “GCGAUUAAGUAGAAGGUACGUUAUAAGUCAAUGUAAGGAUAUACUGACAUGAGGAUCACCCAUGUUUAAUUUGUUUACUGUCGC”, the “apparent Kd” value by setting is: under setting [3], 7.34 nM; under setting [4], 5.7 nM.

In the case of “ACUAGAAGCGUGAGAUAUCACAUGAGGAUCACCCAUGUGACACAGGAUAUAACAAUAUCAGAAGGUUAGAAGGGUGAGCACGCC”, the “apparent Kd” value runs as follows: under setting [3], 164 nM; under setting [4], 45.6 nM.

Regarding “UUGGACGACGUAGGAUAUGUAGGAUAUUCCUACAUGAGGAUCACCCAUGUUGACAUGGAAGAAGGACAGAAGGACGAUGUCCAU”, the “apparent Kd” value under setting [3] is 261 nM and the “apparent Kd” value under setting [4] stood at 5.57 nM.

For “GACUUGUAUGAGAAGGGACAUGGACUAGAUGUGACAUGAGGAUCACCCAUGUCAGGAUAUCAAGCGACCCGUAGCCGAUAGGCG”, the “apparent Kd” value is, setting by setting: under setting [1], 10.5 nM; under setting [2], 46 nM.

Take “AAAAGACAUGAGGAUCACCCAUGUCUUCGGACAUGAGGAUAUGUACAGACUUCGGUCUGUACAGAAGGCAUGUAAA”: the “apparent Kd” value by setting is: under setting [3], 42.9 nM; under setting [4], 17 nM.

For the sequence “UAGUAGAUCCGAGGAUAUACAAUCCGGAAACGGUACAUGAGGAUCACCCAUGUAGAAGGCGGAUCUACAGGUACUAAAGUACCG”, the “apparent Kd” value is, setting by setting: under setting [1], 6.19 nM; under setting [2], 9.18 nM.

On to “ACUGAGGACACAGGAUAUCCGGUUAGGGUAAUCGGAGAAGGGUGACGGCAUGUAGGAAGUCACAUGAGGAUCACCCAUGUGAGA”, for which the “apparent Kd” value is, setting by setting: under setting [3], 182 nM; under setting [4], 83.5 nM.

With “GGGAAGUGAGGAUAUGCUGCUCGUCACUUGCGUGAUGAGUAGCAGAAGGUACAUGAGGAUCACCCAUGUAAAGA”, the “apparent Kd” value was 29.5 nM under setting [1] and 20.7 nM under setting [2].

Take “UUAGAAUUGCAAGGAUAUCUUAUUUAGAUAGUAAGAGAAGGUGCUUUAUAGUUACAUGAGGAUCACCCAUGUAUUUCUUUUUAU”: the “apparent Kd” value amounted to 23.1 nM under setting [3] and 19.7 nM under setting [4].

In the case of “ACUUGUAAGCAGAAGGCAGUCAUUAUAUUAAUCAUGUAGACAUGAGGAUCACCCAUGUAGAGUACUGAGGAUAUGCAUCGAUAG”, the “apparent Kd” value under setting [1] came to 11 nM and the “apparent Kd” value under setting [2] came to 7.34 nM.

In the case of “UCGGCGCGAGGAUAUGCGGUUCCUUCUUCGGGCCGGAGCGUACAUGAGGAUCACCCAUGUAGAAGGCGCGCCGC”, the “apparent Kd” value by setting is: under setting [1], 13.6 nM; under setting [2], 15.3 nM.

As for “AUCCGGCGUGUAGGAUAUGGAAAAAAUUAGGAUCCAGAAGGACAUGAGGAUCACCCAUGUACAUGUAAACAGUCAUCACCGGAA”, the “apparent Kd” value by setting is: under setting [1], 33.5 nM; under setting [2], 51.7 nM.

As to “AUCGGUCCGUAGAAGGGUGACAUGAGGAUCACCCAUGUGCCGUGGGCAUUUAUGCCUCCACGGCCACAGGAUAUACGGAGUUGA”, the “apparent Kd” value runs as follows: under setting [3], 54 nM; under setting [4], 36.8 nM.

With “UAUCGUUCCGAGGAUAUGAGGCGACUGGCGCGAUCAGAAGGCGGAACAUGAGGAUCACCCAUGUUCCUUACCUU”, the “apparent Kd” value is, setting by setting: under setting [1], 12.2 nM; under setting [2], 20.5 nM.

For “AUACAUGAGGAUCACCCAUGUCAGCGGCAGUGCUGCAGAUCAAGAAGGGAUCCCGUGGGCCGGGAUCAGGAUAUUGAUCCUGCA”, the “apparent Kd” value is, setting by setting: under setting [3], 105 nM; under setting [4], 18.6 nM.

As for “CGAUAGUGUAGUUAUCCGUAGCGAACAUGAGGAUCACCCAUGUAGGAUAUGUUACUAAACUAGUAACAGAAGGGCGUGAGUCUU”, the “apparent Kd” value was determined as 30.2 nM under setting [1] and 30.6 nM under setting [2].

With “ACUGUUUGAUUCCUCUUAUACAUGAGGAUCACCCAUGUUAUCGAGGAUAUGCAUUAGAGUGUUUAGCAGAAGGCGAUGUAGUUG”, the “apparent Kd” value runs as follows: under setting [1], 7.56 nM; under setting [2], 19.1 nM.

Regarding “ACGUUUAAUACAGGAUAUGUUCUUAUACUAUACAUUGCUUAUUACUUAAUUACAGAAGGGUAUAACAUGAGGAUCACCCAUGUA”, the “apparent Kd” value by setting is: under setting [3], 108 nM; under setting [4], 63.2 nM.

For the sequence “GUUAAUUUCGAAGGAUAUGGAUACAUGAGGAUCACCCAUGUAUAAAAUGAGAUCUAUUAUAUGAUCCAGAAGGUCGUUUUUUAU”, the “apparent Kd” value reads like this: under setting [1], 36.5 nM; under setting [2], 69.6 nM.

Regarding “GUGGUACAUGAGGAUCACCCAUGUGUGGGCGCAUGAGGAUAUGUCAGUCCCUGAAGUACGAUAGAAGGCAUGGUGA”, the “apparent Kd” value is 201 nM under setting [3] and 302 nM under setting [4].

“AUGUUACAUGAGGAUCACCCAUGUGAGGAUAUGUGUACCGGUAAAAAAGUGUCUGGCCACAGAAGGCAUUUGGA”: the “apparent Kd” value was 29.4 nM under setting [1] and 33 nM under setting [2].

For the sequence “AAGAAGUAAGGAUAUGGCCGGGUCCCUGGGUUUGGACCCGGCUAGAAGGUACAUGAGGAUCACCCAUGUAAGAA”, the “apparent Kd” value by setting is: under setting [1], 14.7 nM; under setting [2], 15.4 nM.

Take “GACUUCUCUGAGGAUAUUGCAUCAUACGAUAAAUAAGAAGGCAGAACAUGAGGAUCACCCAUGUGGGCUCCAAG”: the “apparent Kd” value runs as follows: under setting [1], 54.7 nM; under setting [2], 256 nM.

On to “GUGAGCUCGUGAGGAUAUACAACACUGCUUCGGCAGUGUAUUAAGAUCACAUGAGGAUCACCCAUGUAGAAGGCACGAGCUGAU”, for which the “apparent Kd” value under setting [1] came to 14.5 nM and the “apparent Kd” value under setting [2] is 272 nM.

For “GCGUCAGAAUUAAUUGUGACAUACAGAAGGCAAUAGUUUAUUUCAGACAUGAGGAUCACCCAUGUUGAGGAUAUGUAUUUACUC”, the “apparent Kd” value is 8.92 nM under setting [1] and 7.82 nM under setting [2].

Take “AUUUAUUAGUAAGGAUAUACUAGCGAUUAGCUUGUAGAAGGUACAGUCUUAUGUAUAACAUGUUAACAUGAGGAUCACCCAUGU”: the “apparent Kd” value is, setting by setting: under setting [3], 60.4 nM; under setting [4], 27.9 nM.

As for “UUUUUGUGAGGAUAUGCGUAGUAGAACAAUAGUACUACUACGUAGAAGGCACAUGAGGAUCACCCAUGUUCCUC”, the “apparent Kd” value turned out to be 37.8 nM under setting [1] and 254 nM under setting [2].

For “UGUUGUAUUACAGGAUAUCUAUUAGUUUGAUUUAGAGAAGGGUAUUCACAUGAGGAUCACCCAUGUAUAUACGAGGAAGUUGUG”, the “apparent Kd” value under setting [3] turned out to be 57.8 nM and the “apparent Kd” value under setting [4] stood at 57.9 nM.

On to “CGCUACGUUUCGUAGCAGUGUCAUCGAGAAGGCCCUGACAUGAGGAUCACCCAUGUUCCAAAAUGGGAGGAUAUCGAUGAUACA”, for which the “apparent Kd” value is, setting by setting: under setting [3], 4.89 nM; under setting [4], 4.99 nM.

As to “GUCAGCUCGUGAGGAUAUACAUCACUGCUUCGGCAGUGUAUUAAGACUACAUGAGGAUCACCCAUGUAGAAGGCACGAGCUGAU”, the “apparent Kd” value under setting [1] turned out to be 17.4 nM and the “apparent Kd” value under setting [2] turned out to be 17.9 nM.

With “GUUCUUCCUGUAAGGAUAUCCAUGUGUCAGUUUAUGGAGAAGGUACAUGAGGAUCACCCAUGUCACCCGCGUUA”, the “apparent Kd” value runs as follows: under setting [1], 18.4 nM; under setting [2], 51.2 nM.

Regarding “AUGCUAUACGAAGGAUAUGGUUACAUGAGGAUCACCCAUGUUAUGAUUGGUUACUUGUUUAGUUUCCAGAAGGUCGUAUAGCUA”, the “apparent Kd” value came out at 58.1 nM under setting [1] and 232 nM under setting [2].

As for “CGUGCUUAUGUAGGAUAUGGUUAUCUAUGUCUAGUUACUAGACAUAGAUAACCAGAAGGACAUGAGGAUCACCCAUGUUGCACG”, the “apparent Kd” value is 8.28 nM under setting [1] and 15.5 nM under setting [2].

With “UUUGUCUGUGUGAGGAUAUACUUUGUUUGGUCGUUGUAGAAGGCACAUGAGGAUCACCCAUGUAGUUUGUUGUG”, the “apparent Kd” value reads like this: under setting [1], 20.4 nM; under setting [2], 22.9 nM.

With “GCGUGUCAUGUAGGAUAUGACACAGGAAACUGGUCAGAAGGACAUGAGGAUCACCCAUGUAAAAUGUUCAAGAAUAACACAUGC”, the “apparent Kd” value stood at 50.6 nM under setting [1] and 185 nM under setting [2].

In the case of “ACAAAUGGAGGAUAUACAUGAGGAUCACCCAUGUAUAUCCUACAUAUGUGAUUUUUAUGUAGAAGGCCAUUUGA”, the “apparent Kd” value runs as follows: under setting [1], 12.8 nM; under setting [2], 13.4 nM.

For the sequence “AAUUUACAUGAGGAUCACCCAUGUGAGGAUAUAUAUACAUGCUUGUUAUUGCGUGUGUGUAGAAGGCGCGUGAU”, the “apparent Kd” value runs as follows: under setting [1], 64.7 nM; under setting [2], 115 nM.

With “GCUAGUAUUGCAGGAUAUUGAGAAUAAUUUUGGCAAGAAGGGCAUAACAUGAGGAUCACCCAUGUAUUCCUUAGUGAUACUAGC”, the “apparent Kd” value runs as follows: under setting [1], 6.58 nM; under setting [2], 6.11 nM.

These data come from the EternaBench riboswitch data.
